Laboratory results reported in PubChem BioAssay AID504349 (Southern Research Specialized Biocontainment Screening …, 2011).
Calls of active or inactive are those of the source. The rule behind the calls is not given here.

Test system: not listed separately
Test: OD600 growth after T7 infection, EV36 – E. coli EV36 K1, powder samples, selectivity assay for bacterial capsule biogenesis inhibitors, dose response (AID 504349)
Details: E. coli EV36 K1, T7 phage lysis, OD600 3 h; at 100 µM (top of the series)
Outline: (§1)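 Probe or stimulus: T7 phage infection; assay system: E. coli EV36 K1:K-12 hybrid cells; input: overnight bacterial culture diluted 1:100 into each well; measure: phage lysis inhibition from OD600; schedule: 1.5 h compound at 37 °C, 3 h after T7; compound dosing: dose series 0.39–100 µM final, 1% DMSO; technique: absorbance at 600 nm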

Q: With COc1ccc(OC)c(-c2cc(C(=O)O)c3cc4ccccc4cc3n2)c1 as the molecule, how does the phage lysis inhibition (viability) read?
A: The phage lysis inhibition (viability) was 99% (inactive).

Q: With Cc1ccc(C2c3c(oc4cc(C)c(C)cc4c3=O)C(=O)N2CCCN2CCOCC2)cc1 (stereo not given) as the molecule, how does the phage lysis inhibition (viability) read?
A: Its phage lysis inhibition (viability) is 91.7% (inactive).

Q: With O=C(O)c1cc(-c2cccc(Cl)c2)nc2cc3ccccc3cc12 as the molecule, how does the phage lysis inhibition (viability) read?
A: Its phage lysis inhibition (viability) is 101% (inactive).

Q: With O=C(O)c1cc(-c2c[nH]c3ccccc23)nc2cc3ccccc3cc12 as the molecule, how does the phage lysis inhibition (viability) read?
A: The phage lysis inhibition (viability) was 101% (inactive).

Q: For Cc1cc(C)c2c(=O)c(-c3cc(C(=O)O)c4cc5ccccc5cc4n3)coc2c1, which phage lysis inhibition (viability) is on record?
A: Its phage lysis inhibition (viability) is 107% (inactive).

Q: With C=CCOc1ccc(C2c3c(oc4ccccc4c3=O)C(=O)N2CCCN2CCOCC2)cc1 (stereo not given) as the molecule, how does the phage lysis inhibition (viability) read?
A: Its phage lysis inhibition (viability) is 97.4% (inactive).

Test system: E. coli EV36 K1, T7 phage lysis, OD600 3 h
Test: as above
Details: not given
Outline: as §1

Q: Which IC50 does the source give for O=C(COc1ccc(Cl)cc1Cl)Nc1ccc(C(=O)Nc2ccccc2C(=O)O)cc1 here?
A: Its IC50 is 2.9 µM.

Q: Which IC50 does the source give for O=C(ONc1ccc(N=NC(=O)c2ccccc2O)cc1)c1ccccc1 here?
A: The IC50 was less than 0.39 µM.

Q: For O=C(Nc1ccncc1)c1ccc2ncsc2c1, which IC50 is on record?
A: Its IC50 is less than 0.39 µM.

Q: Which IC50 does the source give for CC1(C(=O)O)CCC(C(=O)Nc2ccc3ccccc3c2)C1(C)C (stereo not given) here?
A: The IC50 was 8.5 µM.

Q: Which IC50 does the source give for CC1=NN2C(=N)/C(=C\c3ccc(SCc4ccco4)o3)C(=O)N=C2S1 here?
A: The IC50 was 1.5 µM.

Q: For O=C(NCc1cc([N+](=O)[O-])ccc1O)c1cccnc1Sc1ccccc1Cl, which IC50 is on record?
A: Its IC50 is 1.8 µM.

Q: Which IC50 does the source give for CCOc1ccc(-c2cc(NC(=O)c3c(F)cccc3F)c(C(=O)O)s2)cc1 here?
A: Its IC50 is less than 0.39 µM.

Q: Which IC50 does the source give for COc1ccc2nc(NC(=O)c3ccc(Br)s3)sc2c1 here?
A: Its IC50 is less than 0.39 µM.

Q: For O=C(NCc1cc([N+](=O)[O-])ccc1O)c1cccnc1Sc1ccccc1, which IC50 is on record?
A: Its IC50 is 4.6 µM.
